Measured values from ChEMBL document CHEMBL2417509, “Synthesis and biological evaluation of prodigiosene conjugates of porphyrin, estrone and 4-hydroxytamoxifen” (2013).
Calls of active or inactive are those of the source. The calls are words filed in the database; no cut-off is given here.

Experiments:
MDA-MB-435 = test: Cytotoxicity against human MDA-MB-435 cells after 2 days by sulforhodamine B assay; assay type: functional; settings: MDA-MB-435, 48 h
How it was run: (§1)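 NCI60 multi-dose screen, 59 human tumour lines available. Cells exposed to compound across a 5-log mol/L concentration range for 2 days, then fixed and stained with sulphorhodamine B, optical density read. Growth inhibition calculated against time-zero control and untreated cells. GI50 derived from the dose series, average of two replicates.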

SN12C = test: Cytotoxicity against human SN12C cells after 2 days by sulforhodamine B assay; assay type: functional; settings: 48 h; how it was run: as §1
OVCAR-5 = test: Cytotoxicity against human OVCAR5 cells after 2 days by sulforhodamine B assay; assay type: functional; settings: OVCAR-5, 48 h; how it was run: as §1
SK-OV-3 = test: Cytotoxicity against human SKOV3 cells after 2 days by sulforhodamine B assay; assay type: functional; settings: SK-OV-3, 48 h; how it was run: as §1
HOP-92 = test: Cytotoxicity against human HOP92 cells after 2 days by sulforhodamine B assay; assay type: functional; settings: HOP-92, 48 h; how it was run: as §1
HCT-116 = test: Cytotoxicity against human HCT116 cells after 2 days by sulforhodamine B assay; assay type: functional; settings: HCT-116, 48 h; how it was run: as §1
MCF7 [1] = test: Cytotoxicity against human ER positive MCF7 cells assessed as cell viability at 1 uM after 72 hrs by MTT assay; assay type: functional, cell-based
How it was run: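 Lines kept in DMEM with 10% fetal bovine serum and 1% penicillin/streptomycin at 37 °C, 5% CO2. Compound applied at 1 µM for 72 h, then standard MTT reduction read-out. Viability given as mean percentage of formazan formed by treated cells relative to mock-treated cells (0.1% DMSO). Run in quadruplicate, standard error, Student's t-test.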

NCI-H23 = test: Cytotoxicity against human NCI-H23 cells after 2 days by sulforhodamine B assay; assay type: functional; settings: NCI-H23, 48 h; how it was run: as §1
Malme-3M = test: Cytotoxicity against human MALME-3M cells after 2 days by sulforhodamine B assay; assay type: functional; settings: 48 h; how it was run: as §1
NCI-H226 = test: Cytotoxicity against human NCI-H226 cells after 2 days by sulforhodamine B assay; assay type: functional; settings: NCI-H226, 48 h; how it was run: as §1
IGROV-1 = test: Cytotoxicity against human IGROV1 cells after 2 days by sulforhodamine B assay; assay type: functional; settings: IGROV-1, 48 h; how it was run: as §1
SF-539 = test: Cytotoxicity against human SF539 cells after 2 days by sulforhodamine B assay; assay type: functional; settings: SF-539, 48 h; how it was run: as §1
SNB-19 = test: Cytotoxicity against human SNB19 cells after 2 days by sulforhodamine B assay; assay type: functional; settings: SNB-19, 48 h
How it was run: (§2)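 NCI DTP NCI60 multi-dose screen (59 human tumour lines available). Cells exposed to compound over a 5-log mol/L concentration range for 2 days, then fixed and stained with sulphorhodamine B, with optical density read. Growth inhibition calculated relative to time-zero cells and untreated cells, giving GI50 (half-maximal growth inhibition concentration). Average of two replicates.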

A549 = test: Cytotoxicity against human A549/ATCC cells after 2 days by sulforhodamine B assay; assay type: functional; settings: A549, 48 h; how it was run: as §1
CAKI-1 = test: Cytotoxicity against human CAKI-1 cells after 2 days by sulforhodamine B assay; assay type: functional; settings: CAKI-1, 48 h; how it was run: as §1
HCT-15 = test: Cytotoxicity against human HCT15 cells after 2 days by sulforhodamine B assay; assay type: functional; settings: HCT-15, 48 h; how it was run: as §1
SW-620 = test: Cytotoxicity against human SW620 cells after 2 days by sulforhodamine B assay; assay type: functional; settings: SW-620, 48 h; how it was run: as §2
UACC-62 = test: Cytotoxicity against human UACC62 cells after 2 days by sulforhodamine B assay; assay type: functional; settings: UACC-62, 48 h; how it was run: as §2
U-251 = test: Cytotoxicity against human U251 cells after 2 days by sulforhodamine B assay; assay type: functional; settings: U-251, 48 h; how it was run: as §2
UACC-257 = test: Cytotoxicity against human UACC257 cells after 2 days by sulforhodamine B assay; assay type: functional; settings: UACC-257, 48 h; how it was run: as §2
NCI-H522 = test: Cytotoxicity against human NCI-H522 cells after 2 days by sulforhodamine B assay; assay type: functional; settings: NCI-H522, 48 h; how it was run: as §1
RXF 393 = test: Cytotoxicity against human RXF393 cells after 2 days by sulforhodamine B assay; assay type: functional; settings: RXF 393, 48 h; how it was run: as §1
SK-MEL-2 = test: Cytotoxicity against human SK-MEL-2 cells after 2 days by sulforhodamine B assay; assay type: functional; settings: SK-MEL-2, 48 h; how it was run: as §1
[2] = Cytotoxicity against human NCI-ADR-RES cells after 2 days by sulforhodamine B assay; assay type: functional; settings: 48 h; how it was run: as §1
[3] = Cytotoxicity against human Hs578T cells after 2 days by sulforhodamine B assay; assay type: functional; settings: Hs-578T, 48 h; how it was run: as §1
MCF7 [4] = test: Cytotoxicity against human MCF7 cells after 2 days by sulforhodamine B assay; assay type: functional; settings: MCF7, 48 h; how it was run: as §1
OVCAR-4 = test: Cytotoxicity against human OVCAR4 cells after 2 days by sulforhodamine B assay; assay type: functional; settings: OVCAR-4, 48 h; how it was run: as §1
K562 = test: Cytotoxicity against human K562 cells after 2 days by sulforhodamine B assay; assay type: functional; settings: K562, 48 h; how it was run: as §1
PC-3 = test: Cytotoxicity against human PC3 cells after 2 days by sulforhodamine B assay; assay type: functional; settings: PC-3, 48 h; how it was run: as §1
ACHN = test: Cytotoxicity against human ACHN cells after 2 days by sulforhodamine B assay; assay type: functional; settings: 48 h; how it was run: as §1
[5] = read-out: LC50 (the source's name)

Structure (SMILES): COc1cc(-c2ccc[nH]2)[nH]c1/C=C1\N=C(C)C(C(=O)CCC(=O)Oc2ccc3c(c2)CC[C@@H]2[C@@H]3CC[C@]3(C)C(=O)CC[C@@H]23)=C1C
- GI50 (MDA-MB-435): 7.68 µM
- TGI (MDA-MB-435): > 100 µM
- CC50 (MDA-MB-435; [5]): > 100 µM
- GI50 (SN12C): 5.21 µM
- TGI (SN12C): > 100 µM
- CC50 (SN12C; [5]): > 100 µM
- GI50 (OVCAR-5): 9.64 µM
- LC50 (OVCAR-5): > 100 µM
- TGI (OVCAR-5): > 100 µM
- GI50 (SK-OV-3): > 100 µM
- LC50 (concentration killing 50% of starting cells) (SK-OV-3): > 100 µM
- TGI (SK-OV-3): > 100 µM
- GI50 (HOP-92): 2.23 µM
- TGI (HOP-92): 19.4 µM
- CC50 (HOP-92; [5]): > 100 µM
- GI50 (HCT-116): 0.8 µM
- LC50 (concentration killing 50% of cells vs time zero) (HCT-116): > 100 µM
- TGI (HCT-116): > 100 µM
- Activity (MCF7 [1]): inactive
- GI50 (NCI-H23): 9.8 µM
- LC50 (concentration killing 50% of cells) (NCI-H23): > 100 µM
- TGI (NCI-H23): > 100 µM
- GI50 (Malme-3M): 29 µM
- LC50 (Malme-3M): > 100 µM
- TGI (Malme-3M): > 100 µM
- GI50 (NCI-H226): 11.1 µM
- LC50 (NCI-H226): > 100 µM
- TGI (NCI-H226): > 100 µM
- GI50 (IGROV-1): 8.4 µM
- LC50 (IGROV-1): > 100 µM
- TGI (IGROV-1): > 100 µM
- GI50 (SF-539): 15.5 µM
- LC50 (SF-539): > 100 µM
- TGI (SF-539): > 100 µM
- GI50 (SNB-19): 18.4 µM
- TGI (SNB-19): > 100 µM
- CC50 (SNB-19; [5]): > 100 µM
- GI50 (A549): 2.68 µM
- LC50 (concentration giving 50% net cell kill) (A549): > 100 µM
- TGI (A549): > 100 µM
- GI50 (CAKI-1): 9.05 µM
- LC50 (concentration killing 50% of the cells present at time zero) (CAKI-1): > 100 µM
- TGI (CAKI-1): > 100 µM
- GI50 (HCT-15): 2.6 µM
- LC50 (HCT-15): > 100 µM
- TGI (HCT-15): > 100 µM
- GI50 (SW-620): 0.77 µM
- LC50 (concentration killing 50% of cells) (SW-620): > 100 µM
- TGI (SW-620): > 100 µM
- GI50 (UACC-62): 3.71 µM
- TGI (UACC-62): 17.6 µM
- CC50 (UACC-62; [5]): 65.1 µM
- GI50 (U-251): 3.41 µM
- LC50 (U-251): > 100 µM
- TGI (U-251): > 100 µM
- GI50 (UACC-257): 97.6 µM
- TGI (UACC-257): > 100 µM
- CC50 (UACC-257; [5]): > 100 µM
- GI50 (NCI-H522): 4.68 µM
- LC50 (NCI-H522): > 100 µM
- TGI (NCI-H522): 60.1 µM
- GI50 (RXF 393): 11.7 µM
- LC50 (concentration killing 50% of cells) (RXF 393): > 100 µM
- TGI (RXF 393): > 100 µM
- GI50 (SK-MEL-2): 15.6 µM
- LC50 (SK-MEL-2): > 100 µM
- TGI (SK-MEL-2): 58.8 µM
- GI50 [2]: 13.1 µM
- TGI [2]: > 100 µM
- CC50 [2, 5]: > 100 µM
- GI50 [3]: 14.2 µM
- TGI [3]: > 100 µM
- CC50 [3, 5]: > 100 µM
- GI50 (MCF7 [4]): 1.91 µM
- LC50 (concentration giving 50% net cell kill) (MCF7 [4]): > 100 µM
- TGI (MCF7 [4]): > 100 µM
- GI50 (OVCAR-4): 20.9 µM
- LC50 (concentration killing 50% of cells) (OVCAR-4): > 100 µM
- TGI (OVCAR-4): > 100 µM
- GI50 (K562): 4.23 µM
- LC50 (concentration killing 50% of cells) (K562): > 100 µM
- TGI (K562): > 100 µM
- GI50 (PC-3): 7.45 µM
- LC50 (concentration killing 50% of cells) (PC-3): > 100 µM
- TGI (PC-3): > 100 µM
- GI50 (ACHN): 5.83 µM
- LC50 (concentration killing 50% of cells) (ACHN): > 100 µM
- TGI (ACHN): > 100 µM
